Data from ChEMBL document CHEMBL1153430 (J Med Chem, 2009).
pEC50: −log10 of the molar value.

Experiments:
[1] = Negative inotropic activity in guinea pig left atrium assessed as decrease in atrial tension; assay type: functional, tissue-based; details: Cavia porcellus, Cardiac atrium
[2] = Negative chronotropic activity in guinea pig spontaneously beating right atrium assessed as decrease in atrial rate at 50 uM relative to control; assay type: functional, Cavia porcellus, Cardiac atrium; design: scale not given: the % may be the effect or the level left
Method in brief: (§1)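 Guinea pig isolated atria, compound given at increasing doses. Left atrium driven at 1 Hz: percent decrease in developed tension (inotropy, EC50). Spontaneously beating right atrium: percent decrease in rate (chronotropy, EC30). Probit analysis (Litchfield-Wilcoxon), n = 6-7. Potencies not calculated when maximal effect <50%.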

Aorta [3] = experiment: Vasorelaxant activity in potassium-depolarized guinea pig thoracic aorta assessed as inhibition of calcium-induced contraction at 50 uM; assay type: functional, Cavia porcellus; design: scale not given: the % may be the effect or the level left
[4] = Negative inotropic activity in guinea pig left atrium assessed as decrease in atrial tension at 50 uM relative to control; assay type: functional, Cavia porcellus, Cardiac atrium; design: scale not given: the % may be the effect or the level left
[5] = Negative inotropic activity in guinea pig left atrium assessed as decrease in atrial tension at 10 uM relative to control; assay type: functional, Cavia porcellus, Cardiac atrium; design: scale not given: the % may be the effect or the level left; method in brief: as §1
Aorta [6] = experiment: Vasorelaxant activity in potassium-depolarized guinea pig thoracic aorta assessed as inhibition of calcium-induced contraction; assay type: functional, Cavia porcellus; design: scale not given: the % may be the effect or the level left
Heart [7] = experiment: Effect on cardiac activity in guinea pig spontaneously beating heart assessed as change in atrioventricular conduction time at 1 uM relative to control; assay type: functional, Cavia porcellus
Method in brief: (§2)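 Isolated perfused, spontaneously beating guinea pig heart. Readouts: +(dP/dt)max (maximal rate of rise of left ventricular pressure), heart rate from ECG, coronary perfusion pressure, PR interval. Given as percent change from basal at the highest concentration tested (1 µM), mean ± SEM. pEC50 taken from log concentration-response curves, n = 4-6.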

Heart [8] = experiment: Effect on cardiac activity in guinea pig spontaneously beating heart assessed as change in coronary perfusion pressure at 1 uM relative to control; assay type: functional, Cavia porcellus; method in brief: as §2
Heart [9] = experiment: Effect on cardiac activity in guinea pig spontaneously beating heart assessed as change in heart rate at 1 uM relative to control; assay type: functional, Cavia porcellus; method in brief: as §2
[10] = Negative chronotropic activity in guinea pig spontaneously beating right atrium assessed as decrease in atrial rate at 10 uM relative to control; assay type: functional, Cavia porcellus, Cardiac atrium; design: scale not given: the % may be the effect or the level left; method in brief: as §1
Heart [11] = experiment: Effect on cardiac activity in guinea pig spontaneously beating heart assessed as change in left ventricular pressure at 1 uM relative to control; assay type: functional, Cavia porcellus; method in brief: as §2
[12] = Negative chronotropic activity in guinea pig spontaneously beating right atrium assessed as decrease in atrial rate at 100 uM relative to control; assay type: functional, Cavia porcellus, Cardiac atrium; design: scale not given: the % may be the effect or the level left; method in brief: as §1
[13] = Negative inotropic activity in guinea pig left atrium assessed as decrease in atrial tension at 1 uM relative to control; assay type: functional, Cavia porcellus, Cardiac atrium; design: scale not given: the % may be the effect or the level left
[14] = target: T1, Voltage-gated L-type calcium channel (Rattus norvegicus, UniProt P22002+Q02485+P27732); experiment: Displacement of [3H]diltiazem from L-type calcium channel in Sprague-Dawley rat cardiac myocytes by liquid scintillation counting; assay type: cell-based; details: for Activity: rat
[15] = Ratio of IC50 for L-type calcium channel in Wistar rat tail artery smooth muscle cells to EC50 for negative inotropic activity in guinea pig left atrium; design: species or system Cardiac atrium
[16] = target: T1, Voltage-gated L-type calcium channel; experiment: Inhibition of L-type calcium channel in Wistar rat tail artery smooth muscle cells assessed as blockade of barium[…] current at 10 uM by whole cell patch-clamp assay
Method in brief: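 Single smooth muscle cells isolated from rat tail main artery. Peak barium current through L-type channels [I_Ba(L)] recorded under cumulative concentrations, reported as percent inhibition. IC50 from log concentration-response curves, mean ± SEM, n = 4.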

[17] = target: T1, Voltage-gated L-type calcium channel; experiment: Inhibition of L-type calcium channel in Wistar rat tail artery smooth muscle cells assessed as blockade of barium[…] current by whole cell patch-clamp assay; details: for Activity: rat
Method in brief: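 Single smooth muscle cells isolated from rat tail main artery. Peak barium current through L-type channels [I_Ba(L)] recorded under cumulative concentrations, reported as percent inhibition.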

[18] = Negative inotropic activity in guinea pig left atrium assessed as decrease in atrial tension at 100 uM relative to control; assay type: functional, Cavia porcellus, Cardiac atrium; design: scale not given: the % may be the effect or the level left; method in brief: as §1
Aorta [19] = experiment: Vasorelaxant activity in potassium-depolarized guinea pig thoracic aorta assessed as inhibition of calcium-induced contraction at 100 uM; assay type: functional, Cavia porcellus; design: scale not given: the % may be the effect or the level left
[20] = Negative inotropic activity in guinea pig left atrium assessed as decrease in atrial tension at 5 uM relative to control; assay type: functional, Cavia porcellus, Cardiac atrium; design: scale not given: the % may be the effect or the level left; method in brief: as §1
[21] = Negative chronotropic activity in guinea pig spontaneously beating right atrium assessed as decrease in atrial rate at 5 uM relative to control; assay type: functional, Cavia porcellus, Cardiac atrium; design: scale not given: the % may be the effect or the level left
[22] = Negative chronotropic activity in guinea pig spontaneously beating right atrium assessed as decrease in atrial rate at 1 uM relative to control; assay type: functional, Cavia porcellus, Cardiac atrium; design: scale not given: the % may be the effect or the level left

SMILES	pEC50 [1]	Activity [2] [%]	Activity (Aorta [3]) [%]	Activity [4] [%]	Activity [12] [%]	Activity [18] [%]	Activity (Aorta [19]) [%]	also measured
COc1ccc(C2(O)SC=C(C)n3c2noc3=O)cc1 (stereo unspecified)	6.49	18	12	97	–	–	–	–
CC1=CSC(O)(c2ccc(Cl)cc2)c2noc(=O)n21 (stereo unspecified)	6.10	18	26	–	–	–	–	Activity [5]: 80%; Activity (Aorta [6]): <30%
CCOC1(c2ccc(Br)cc2)SC=C(C)n2c1noc2=O (stereo unspecified)	7.40	–	19	77	–	–	–	Activity (Heart [7]): 32%; Activity (Heart [8]): -9%; Activity (Heart [9]): -14%; Activity [10]: 5%; Activity (Heart [11]): -3%
CC1=CSC(O)(c2ccccc2)c2noc(=O)n21 (stereo unspecified)	6.64	14	4	–	–	–	–	Activity [5]: 95%
C/C(=C/[S][Ag])n1c(C(=O)c2ccc(Cl)cc2)noc1=O	–	–	4	–	7	–	–	Activity [13]: 49%; Activity (Aorta [6]): <30%
CC1=CSC(O)(c2ccc(Br)cc2)c2noc(=O)n21 (stereo unspecified)	6.49	18	12	97	–	–	–	Ki [14]: 0.29 µM; Activity [14]: Dose-dependent effect; Ratio IC50 [15]: 100; Activity [16]: Not Active; IC50 [17]: 33.36 µM; Activity [17]: Dose-dependent effect; Activity (Aorta [6]): <30%
CCCS/C=C(/C)n1c(C(=O)c2ccc(Cl)cc2)noc1=O	5.66	17	–	–	–	84	15	–
C/C(=C/Sc1sc([N+](=O)[O-])cc1[N+](=O)[O-])n1c(C(=O)c2ccc(Br)cc2)noc1=O	6.14	–	32	–	–	–	–	Activity [20]: 85%; Activity [10]: 27%
CCCCCCCCCS/C=C(/C)n1c(C(=O)c2ccc(Br)cc2)noc1=O	5.99	–	–	–	3	84	12	–
C/C(=C/SCC(C)C)n1c(C(=O)c2ccc(Br)cc2)noc1=O	6.04	–	–	–	16	88	24	–
C=CCS/C=C(/C)n1c(C(=O)c2ccc(Cl)cc2)noc1=O	5.87	–	–	–	–	70	23	Activity [21]: 6%
C/C(=C/[S+](C)[O-])n1c(C(=O)c2ccc(Cl)cc2)noc1=O (stereo unspecified)	6.68	–	–	71	4	–	7	–
CCCCCCCCCS/C=C(/C)n1c(C(=O)c2ccc(Cl)cc2)noc1=O	6.17	–	–	–	2	–	5	Activity [5]: 84%
C/C(=C/S(C)(=O)=O)n1c(C(=O)c2ccc(Cl)cc2)noc1=O	5.95	–	–	–	7	72	13	–
C/C(=C/[S][Ag])n1c(C(=O)c2ccc(Br)cc2)coc1=O	–	–	–	–	–	–	26	Activity (Heart [7]): 30%; Activity (Heart [8]): -3%; Activity (Heart [9]): -4%; Activity [13]: 32%; Activity [22]: 18%; Activity (Aorta [6]): <30%; Activity (Heart [11]): 0%
C/C(=C/SCc1ccccc1)n1c(C(=O)c2ccc(Cl)cc2)noc1=O	5.81	–	–	–	5	78	33	–
C/C(=C/SCc1ccccc1)n1c(C(=O)c2ccc(Br)cc2)noc1=O	5.89	–	6	80	–	–	–	Activity [10]: 31%
C/C(=C/Sc1sc([N+](=O)[O-])cc1[N+](=O)[O-])n1c(C(=O)c2ccc(Cl)cc2)noc1=O	5.85	15	35	67	–	–	–	–
CCS/C=C(/C)n1c(C(=O)c2ccc(Cl)cc2)noc1=O	5.68	30	–	75	–	–	27	–
CS/C=C(/C)n1c(C(=O)c2ccc(Br)cc2)noc1=O	6.39	–	–	95	–	–	10	Ki [14]: 0.49 µM; Activity [14]: Dose-dependent effect; Ratio IC50 [15]: 60; Activity [13]: <50%; Activity [10]: 2%; Activity [16]: Not Active; IC50 [17]: 25.21 µM; Activity [17]: Dose-dependent effect
C/C(=C/SS/C=C(/C)n1c(C(=O)c2ccc(Br)cc2)noc1=O)n1c(C(=O)c2ccc(Br)cc2)noc1=O	5.77	–	–	–	9	73	5	Ki [14]: 0.2 µM
CCOC1(c2ccc(Cl)cc2)SC=C(C)n2c1noc2=O (stereo unspecified)	6.57	16	28	–	–	–	–	Activity [20]: 53%
CCS/C=C(/C)n1c(C(=O)c2ccc(Br)cc2)noc1=O	5.88	–	–	–	18	89	43	–
CS/C=C(/C)n1c(C(=O)c2ccc(Cl)cc2)noc1=O	5.84	10	8	71	–	–	–	–
C/C(=C/[S+](C)[O-])n1c(C(=O)c2ccc(Br)cc2)noc1=O (stereo unspecified)	6.32	–	–	–	33	89	2	Ki [14]: 23.68 µM
C/C(=C/SS/C=C(/C)n1c(C(=O)c2ccc(Cl)cc2)noc1=O)n1c(C(=O)c2ccc(Cl)cc2)noc1=O	5.36	–	–	–	4	72	6	–
C=CCS/C=C(/C)n1c(C(=O)c2ccc(Br)cc2)noc1=O	5.89	18	–	–	–	89	21	–
CCCS/C=C(/C)n1c(C(=O)c2ccc(Br)cc2)noc1=O	5.91	–	–	–	10	80	26	–
C/C(=C/SCC(C)C)n1c(C(=O)c2ccc(Cl)cc2)noc1=O	5.68	–	–	–	5	84	6	–
